Results reported in ChEMBL document CHEMBL4513216, “Probing the Open Global Health Chemical Diversity Library for Multistage-Active Starting Points for Next-Generation Antimalarials” (ACS Infect Dis, 2020).

Assay: Toxicity liver stage against HepG2, at 10uM
Type: cell-based
Parameters: test concentration 10 uM, cell line HepG2-A16-CD81EGFP
Settings: human, HepG2-A16-CD81EGFP cells; read-out: INHIBITION
How it was run: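 Uninfected HepG2-A16-CD81EGFP cells, 3 × 10^3 per well, 1536-well, plated on prespotted compound at 10 μM final, parasite-free screening media added to match infected plates; puromycin 10 μM positive, DMSO 0.5% negative; run in parallel with 48 h PbLuc assay at 37 °C, 5% CO2; viability by CellTiter-Glo luminescence, normalized to controls.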

Row | SMILES | cytotoxicity at 10 µM
1 | COc1ccc(OC)c(Sc2ncccc2C(=O)NCCSC)c1 | 20.7%
2 | CC(C)c1cc(C(=O)O)nc2[nH]c(=O)[nH]c(=O)c12 | -3.25%
3 | COc1cc(OC)cc(-c2noc(CC(N)c3ccccc3)n2)c1 (stereo not given) | 4.47%
4 | O=C(Cn1ncc2c(c1=O)CCCCC2)Nc1cccc2[nH]ccc12 | 0.417%
5 | COC(=O)c1ccc(C(=O)NCC2(O)CCOCC2)cc1 | -5.08%
6 | COCc1cnc2n1CCN(S(=O)(=O)c1c(C)nn(C)c1C)C2C (stereo not given) | 15.4%
7 | Cc1ncnc2c1CCN(C(=O)Cc1cccc(F)c1)CC2 | -5.95%
8 | CN(C)C(=O)c1nc2c(s1)CCCN2Cc1ccccc1 | 7.58%
9 | CC(C)NC(=O)c1nc2c(s1)CCCN2Cc1ccccc1 | 18.3%
10 | CCOC(=O)C1CN(C(=O)C2CCOCC2)Cc2ncn(CC)c21 (stereo not given) | 5.65%
11 | C[C@H]1C[C@@H]2CCN(CC3CCOCC3)C[C@H]2O1 | 10.3%
12 | CCOCC1CN(Cc2ccsc2)Cc2cnn(C)c21 (stereo not given) | 7.72%
13 | COc1ncccc1CN1C[C@H](C(=O)N2CCCO2)[C@@H]2CCO[C@@H]2C1 | 11.2%
14 | O=C(O)c1ccc2[nH]cc(CN3CCCC3)c2c1 | -2.66%
15 | O=C1COc2ccc(S(=O)(=O)NCC3CCCO3)c3c2N1CCC3 (stereo not given) | -4.2%
16 | CCS(=O)(=O)N1Cc2nccn2CC(COc2cccnc2)C1 (stereo not given) | -2.34%
17 | COCC(=O)N1CCN(C)CC(Cc2cc(N(C)C)ncn2)C1 (stereo not given) | -1.79%
18 | CN1CCCC(c2ccnc(C(=O)NCC3CC3)c2)C1 (stereo not given) | 3.89%
19 | CC(=O)N1CCCN(c2cc(C3CN(C)CCO3)nc(C)n2)CC1 (stereo not given) | 7.47%
20 | CNc1nc2ncc(Cl)cc2cc1C#N | 5.05%
21 | Cc1cc(C)c2ncc(C#N)c(N3CCS(=O)(=O)CC3)c2c1 | -8.17%
22 | Cc1cc(C)c(CNC(=O)C(C)Oc2cccc(C#N)c2)c(=O)[nH]1 (stereo not given) | 7.42%

Row | SMILES | cytotoxicity at 10 µM
23 | Cc1nc(C)n(CC2CCCCN2CCCC#N)n1 (stereo not given) | 6.73%
24 | Cc1cc(C)n(CC2CCCCN2CCCS(=O)(=O)N(C)C)n1 (stereo not given) | 2.32%
25 | O=C(NCCCF)N1CCC(n2ccc(C(F)(F)F)n2)CC1 | -5.29%
26 | O=C(Nc1nccs1)NC1CCOc2ccccc21 (stereo not given) | 6.78%
27 | CS(=O)(=O)c1ccc(OCCNCc2c(F)cccc2F)cc1 | -7.12%
28 | CC(=O)c1ccc(NC(=O)C(NC(=O)Nc2ccccc2)C(C)C)cc1 (stereo not given) | -0.719%
29 | COc1cc(F)c(NC(=O)N(C)CCNC(=O)N(C)C)cc1F | 17.6%
30 | Cc1nc(CN(C)c2nc3c(cnn3C(C)(C)C)c(=O)[nH]2)cs1 | -5.53%
31 | Cc1n[nH]c(C)c1C1CCCN1C(=O)c1coc(Br)c1 (stereo not given) | 4.23%
32 | CSCC(CCO)NC(=O)c1cccc(Cl)c1F (stereo not given) | 19%
33 | Cc1noc2ncc(S(=O)(=O)N3CCCC(C)(C)CC3)cc12 | 8.88%
34 | COc1ccc(Cl)cc1NC(=O)CNc1ccn(CC(N)=O)n1 | 13.6%
35 | [O-][S+](CCN1CCc2[nH]nc(C(F)(F)F)c2C1)c1ccccc1 (stereo not given) | -9.92%
36 | Cn1c(C(=O)NS(C)(=O)=O)ccc1-c1ccccc1 | -6.85%
37 | c1ccc(CSc2nnc(C3CC3)s2)nc1 | 0.873%
38 | Cc1cccc(C)c1NCc1noc(C2CC2)n1 | -5.06%
39 | Cc1nnc(CN(Cc2ccc(Cl)c(Cl)c2)C2CC2)o1 | 4.85%
40 | CS(=O)(=O)Cc1nc(CN2CCCc3sccc3C2)cs1 | 7.28%
41 | CN(Cc1ccc(Cl)c(F)c1)C(=O)c1ccncc1F | 3.31%
42 | COCCn1nc(C(=O)N(C)Cc2cnn(C)c2)ccc1=O | -2.44%
43 | Cn1c(CN2CCN(CC3CC3)CC2)nnc1C1CCC1 | -26.7%
44 | Cc1nn(C)c(C)c1CN(C)C(=O)C1COc2ccccc2C1 (stereo not given) | -3.35%

Row | SMILES | cytotoxicity at 10 µM
45 | NC(=O)c1ccc(-n2ccnc2C2CC2)cc1N1CCCC1 | -3.82%
46 | CC(C1CCN(Cc2ccc(N(C)C)nc2)CC1)N1CCOCC1 (stereo not given) | 6.06%
47 | Cc1ccc(C)c(OCCNC(=O)C2CCOC2)c1 (stereo not given) | -2.73%
48 | CC(O)c1cccc(-n2c(CCC(=O)O)nc3ccccc32)c1 (stereo not given) | 2.16%
49 | CCN(C)C[C@@H]1CN(S(=O)(=O)c2cccc(C#N)c2)C[C@@H]1CO | 5.45%
50 | c1cnc(N2CCC(c3nccn3CC3CC3)CC2)nc1 | -7.28%
51 | FC(F)(F)c1ccc(-c2noc3c2CN(CC2CCCO2)CC3)cc1 (stereo not given) | 1.99%
52 | CCCC1(C(=O)O)CCCN(C(=O)c2cc(Cl)ccc2F)C1 (stereo not given) | 0.515%
53 | Cc1cc(C)n(C2CCN(c3ncnc4c3CCC4)C2)n1 (stereo not given) | 23.6%
54 | COc1cnc(CN2CC(=O)N(c3ccc(C)cc3)CC2C)cc1O (stereo not given) | 4.01%
55 | CS(=O)(=O)CCN1CC(c2ccccc2)(c2ccccc2)CCC1=O | 0.623%
56 | N[C@H]1CN(C(=O)CCC(F)(F)F)C[C@@H]1c1ccccc1 | 6.95%
57 | O=C(c1ncc[nH]1)N1CCC(n2cc(-c3cccc(Cl)c3)nn2)CC1 | 5.28%
58 | CN1CCN(C2CCN(CCOc3ccc(Cl)cc3)CC2)C1=O | -5.36%
59 | c1ccc(-c2nccc(CNC3CCc4ncnn4C3)n2)cc1 (stereo not given) | 0.787%
60 | CC(C)c1nccn1C1CCCN(C(=O)CCNS(C)(=O)=O)C1 (stereo not given) | -3.71%
61 | CCC(O)CN1CCN(C(=O)c2cc(Cl)cc3cccnc23)CC1 (stereo not given) | -13.7%
62 | Cc1cc(C(=O)NCc2ccnc(N3CCN(C)CC3)c2)sc1C | -11.7%
63 | Cc1cnn(CC2CCCCN2Cc2nc(C)c3ccccc3n2)c1 (stereo not given) | -8.54%
64 | O=c1[nH]c(CCN2CCCCC2Cn2cccn2)nc2ccccc12 (stereo not given) | -16.4%
65 | CC(C)c1nnc(CN2CCN(CC(O)c3ccccc3)CC2)o1 (stereo not given) | -7.03%
66 | CC(Cn1ccnc1)NC(=O)N(C)Cc1ccc2c(c1)OCCO2 (stereo not given) | -29.5%

Row | SMILES | cytotoxicity at 10 µM
67 | COC(=O)C(c1cc(F)ccc1F)N(C)C(=O)c1ccccn1 (stereo not given) | -2.72%
68 | N#Cc1ccc(OCCCN2CCOC(Cn3cncn3)C2)cc1 (stereo not given) | -0.0581%
69 | Cc1cc(C)n(CC2CCCN2CC(=O)N(C)CCC#N)n1 (stereo not given) | -14.8%
70 | Cc1ccc(-c2nnc(CN3CCc4nn(C)c(=O)cc4C3)o2)cc1 | -23.4%
71 | CN(c1cccnn1)C1CCN(C(=O)Cc2c[nH]c3ccccc23)CC1 | -20.1%
72 | Cc1cc(C)c(CNC(=O)NCC(O)COc2ccccc2)c(=O)[nH]1 (stereo not given) | -5.75%
73 | CS(=O)(=O)NC1CCN(C(=O)NCCNc2ccccn2)CC1 | -0.685%
74 | CCc1nc(CN(C)CC(c2cccs2)N2CCOCC2)no1 (stereo not given) | -2.36%
75 | Cc1nn(C)c(N(C)C)c1CNCCCN(C)S(C)(=O)=O | -4.07%
76 | O=C(Nc1ncn(CC(=O)N2CCCCCC2)n1)C1CCCO1 (stereo not given) | -4.56%
77 | Cc1cc(CNCc2c(C)nn(C)c2N2CCOCC2)no1 | -8.11%
78 | Cc1nc(C)n(CC2CCCN2Cc2nc(-c3cccs3)no2)n1 (stereo not given) | -4.02%
79 | Cc1cc(CN2CCN(CC(O)c3ccccc3)CC2)no1 (stereo not given) | -14.4%
80 | COc1ccc(CC(=O)NC2(C)CCS(=O)(=O)C2)cc1F (stereo not given) | 2.05%
81 | Cc1cc(CN(C)C(=O)c2ccc(Cl)c(S(C)(=O)=O)c2)no1 | -2.77%
82 | O=C(C1CCN(c2snc3ccccc23)CC1)N1CCCCCC1 | 11.7%
83 | CCn1cnnc1CNC(=O)c1ccc(Cl)cc1F | -0.457%
84 | CC1CCN(S(=O)(=O)NCCCn2cncn2)CC1 | -4.91%
85 | c1csc(-c2nc(CN3CCOC(Cn4cccn4)C3)co2)c1 (stereo not given) | -11.1%
86 | O=C(CCC(=O)N1CCCC1c1cccs1)N1CCc2sccc2C1 (stereo not given) | -8.45%
87 | Cc1cnn(CC2CCCCN2Cc2nc(-c3ccoc3)no2)c1 (stereo not given) | -7.2%
88 | O=C(c1ccccc1OCC1CC1)N1CCCC(n2ccnc2)C1 (stereo not given) | -1.8%

Row | SMILES | cytotoxicity at 10 µM
89 | Cc1cn2c(n1)CCC(NC(=O)c1cnc(C)nc1C(C)C)C2 (stereo not given) | -0.144%
90 | COCCn1c(=O)n(C)c(=O)c2ccc(C3CCC(CN)CC3)nc21 (stereo not given) | -0.2%
91 | COCCN1C[C@@H](C)[C@@]2(COCCN(C(=O)c3ccccn3)C2)C1 | 9.58%
92 | CCN1CCC2(CC1)C(=O)N(c1ccc(C)nc1)CCN2CC(C)C | 16.4%
93 | Cn1nc(C2CCCN(Cc3cc(F)cc(F)c3)C2)c2nccnc21 (stereo not given) | -16.3%
94 | c1cnc(NCc2ncn3c2CN(Cc2cccnc2)CCC3)nc1 | -8.81%
95 | Cc1nc2c(c(NC(C)C)n1)CCN(C1CCOCC1)CC2 | 9.26%
96 | CN(Cc1cccnc1)[C@@H]1CN(Cc2cnn(C)c2)[C@@H]2CCCO[C@H]12 | -2.1%
97 | Cc1cccc(CN2C(=O)CO[C@@H]3CN(Cc4nccn4C)C[C@H]32)c1 | -16.7%
98 | Cc1nc(CN2CCC3(CCCN(Cc4cccnc4)C3)C2=O)cs1 (stereo not given) | 20.8%
99 | COCCN1CCO[C@@H]2CN(Cc3ccccn3)C[C@@H]2C1 | -3.06%
100 | c1coc(CN2C[C@@H]3OCCN(CCN4CCCC4)[C@@H]3C2)c1 | -1.52%
101 | CCOC(=O)C1CN(CC2CC2)Cc2ncn(CC)c21 (stereo not given) | 12.2%
102 | COc1c(CNC2CCc3c(Cl)cccc32)c(C)nn1C (stereo not given) | 13.3%
103 | Cc1nc(CN2CCO[C@@H]3CN(C(=O)NC(C)C)CC[C@@H]3C2)cs1 | 0.41%
104 | c1cncc(C2COC3(CCN(Cc4nccs4)CC3)C2)c1 (stereo not given) | 1.7%
105 | O=S(=O)(C1CC1)N1Cc2[nH]nc(COCC3CC3)c2C1 | 16.4%
106 | Cc1cc(CN2C[C@H]3CCC[C@@]3(COCC3CCOCC3)C2)no1 | 0.073%
107 | O=C(NC1CCC1)[C@H]1C[C@@H]2[C@@H](C1)OCCN2CC1CC1 | -2.17%
108 | Cc1cccc(-n2cc3[nH]c(=O)[nH]n3c2=O)c1 | 2.48%
109 | COc1cccc(-n2cc3[nH]c(=O)n(Cc4cccc(F)c4)n3c2=O)c1 | 0.647%
110 | Cc1nc(=O)c(CC(=O)N2C[C@H]3CC[C@@H](C2)N(CC2CCC2)C3)c(C)[nH]1 | 9.6%
